Results of several laboratories.
Protocols differ between the studies behind these lines.
Target: Calcium/calmodulin-dependent protein kinase type 1G (CAMK1G, Homo sapiens, UniProt Q96NX5)

| Structure (SMILES) | read-out | method | tested at | remaining binding |
| --- | --- | --- | --- | --- |
| C[C@@H](c1ccc(-n2cnc3c(N)ncnc32)cc1)N1CCc2nn(C)c(Cc3ccccc3)c2C1=O | binding | competition with immobilised ligand | 0.1 µM | 95% |
| Cc1cnc(Nc2ccc(C(=O)N3CCC(N4CCCC4)CC3)cc2)nc1-c1cc2ccccc2s1 | binding | competition with immobilised ligand | 1 µM | 68% |
| CN(C)c1nccc(-c2cnn3ncccc23)n1 | binding | competition with immobilised ligand | 1 µM | 92% |
| CCC(=N\O)/C(C)=C/c1ccc(F)cc1 | cell-free assay | competition with immobilised ligand | 1 µM | 97% |
| O=C(Nc1c[nH]nc1C(=O)NC1CCNCC1)c1cc(F)cc(F)c1 | binding | competition with immobilised ligand | 1 µM | 83% |
| CC(=O)N1CCC(c2ccc(C(=O)NC(=N)N)cc2C(F)(F)F)CC1 | cell-free assay | competition with immobilised ligand | 1 µM | 100% |
| N[C@@H]1CCN(c2nccc(-c3cnn4ncccc34)n2)C1 | binding | – | 1 µM | 100% |
| Nc1ncc2c(n1)-c1c([nH]c3ccc(C#CC4CC4)cc13)CCCC2 | binding | competition with immobilised ligand | 1 µM | 87% |
| COc1ncc2cc3ccccc3nc2c1C#N | cell-free assay | competition with immobilised ligand | 5 µM | 89% |
| F[C@@H]1CCN(c2nccc(-c3cnn4ncccc34)n2)C1 | binding | – | 1 µM | 100% |
| COc1cnc(Nc2cccc(S(N)(=O)=O)c2)nc1N1CCN(c2ccccc2)CC1 | binding | competition with immobilised ligand | 1 µM | 86% |
| O=C(NCCCN1CCOCC1)c1ccc(Nc2ncc(Cl)c(-c3ccc(Cl)s3)n2)cc1 | binding | competition with immobilised ligand | 1 µM | 74% |
| CN(C)c1nccc(-c2cnc3ncccn23)n1 | binding | – | 1 µM | 100% |
| O=C(Nc1ccc(Oc2ccc(F)cc2)cc1)N1CCc2ncccc2[C@H]1c1ccc(F)cc1 | cell-free assay | competition with immobilised ligand | 1 µM | 100% |
| C[C@H]1CCN(c2nccc(-c3cnn4ncccc34)n2)C1 | binding | – | 1 µM | 97% |
| C[C@@]1(Cc2ccc(C#N)cc2)C(=O)N(c2cc(Cl)cc(Cl)c2)c2ncc(C(=O)NC3(c4nc(C5CCC5)no4)CC3)n21 | cell-free assay | competition with immobilised ligand | 1 µM | 100% |
| CN(c1nccc(-c2cnn3ncccc23)n1)C1CC1 | binding | – | 1 µM | 100% |
| O=C(NCCCN1CCOCC1)c1ccc(Nc2nccc(-c3cc4ccccc4s3)n2)cc1 | binding | competition with immobilised ligand | 1 µM | 98% |
| N#Cc1ccc(Nc2ccc3[nH]c(=O)[nH]c3c2)c(Cl)c1 | cell-free assay | competition with immobilised ligand | 1 µM | 100% |
| CC1CCCN1c1nccc(-c2cnn3ncccc23)n1 (stereo not shown) | binding | competition with immobilised ligand | 1 µM | 100% |
| O=C(N1CCS(=O)(=O)CC1)N1C[C@H](c2ccc(OC(F)(F)F)cc2)C[C@H](c2nc(C3CC3)no2)C1 | cell-free assay | competition with immobilised ligand | 1 µM | 100% |
| FC(F)(F)Oc1cccc(-c2cnc3ccc(-c4ccncc4)nn23)c1 | cell-free assay | competition with immobilised ligand | 5 µM | 73% |
